26 compounds from ChEMBL document CHEMBL4616614, “Discovery of thieno[2,3-d]pyrimidin-4(3H)-one derivatives as a new class of ROCK inhibitors” (Bioorg Med Chem Lett, 2020) can be followed below.

Broadly, the IC50 is the point on the concentration scale where inhibition reaches its midpoint.

For assay [1], the target named is Rho-associated protein kinase 2 (Homo sapiens, UniProt O75116). Put plainly: Inhibition of recombinant human ROCK2 (11 to 552 residues) using KEAKEKRQEQIAKRRRLSSLRASTSKSGGSQK as substrate incubated for 40 mins in presence of [gamma-33P]ATP by radiometric scintillation assay.
The target of assay [2] is Rho-associated protein kinase 1 (Homo sapiens, UniProt Q13464). Description: Inhibition of recombinant human ROCK1 (17 to 535 residues) using KEAKEKRQEQIAKRRRLSSLRASTSKSGGSQK as substrate incubated for 40 mins in presence of [gamma-33P]ATP by radiometric scintillation assay. In a few lines: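 IC50 values determined through a commercial kinase profiling service, with ATP at 10 µM.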

SMILES strings stand for the structures. Where only a bound is given, the exact number is not on record here.

Sequence of Rho-associated protein kinase 1 (Q13464 whole entry, the tested form may be a part): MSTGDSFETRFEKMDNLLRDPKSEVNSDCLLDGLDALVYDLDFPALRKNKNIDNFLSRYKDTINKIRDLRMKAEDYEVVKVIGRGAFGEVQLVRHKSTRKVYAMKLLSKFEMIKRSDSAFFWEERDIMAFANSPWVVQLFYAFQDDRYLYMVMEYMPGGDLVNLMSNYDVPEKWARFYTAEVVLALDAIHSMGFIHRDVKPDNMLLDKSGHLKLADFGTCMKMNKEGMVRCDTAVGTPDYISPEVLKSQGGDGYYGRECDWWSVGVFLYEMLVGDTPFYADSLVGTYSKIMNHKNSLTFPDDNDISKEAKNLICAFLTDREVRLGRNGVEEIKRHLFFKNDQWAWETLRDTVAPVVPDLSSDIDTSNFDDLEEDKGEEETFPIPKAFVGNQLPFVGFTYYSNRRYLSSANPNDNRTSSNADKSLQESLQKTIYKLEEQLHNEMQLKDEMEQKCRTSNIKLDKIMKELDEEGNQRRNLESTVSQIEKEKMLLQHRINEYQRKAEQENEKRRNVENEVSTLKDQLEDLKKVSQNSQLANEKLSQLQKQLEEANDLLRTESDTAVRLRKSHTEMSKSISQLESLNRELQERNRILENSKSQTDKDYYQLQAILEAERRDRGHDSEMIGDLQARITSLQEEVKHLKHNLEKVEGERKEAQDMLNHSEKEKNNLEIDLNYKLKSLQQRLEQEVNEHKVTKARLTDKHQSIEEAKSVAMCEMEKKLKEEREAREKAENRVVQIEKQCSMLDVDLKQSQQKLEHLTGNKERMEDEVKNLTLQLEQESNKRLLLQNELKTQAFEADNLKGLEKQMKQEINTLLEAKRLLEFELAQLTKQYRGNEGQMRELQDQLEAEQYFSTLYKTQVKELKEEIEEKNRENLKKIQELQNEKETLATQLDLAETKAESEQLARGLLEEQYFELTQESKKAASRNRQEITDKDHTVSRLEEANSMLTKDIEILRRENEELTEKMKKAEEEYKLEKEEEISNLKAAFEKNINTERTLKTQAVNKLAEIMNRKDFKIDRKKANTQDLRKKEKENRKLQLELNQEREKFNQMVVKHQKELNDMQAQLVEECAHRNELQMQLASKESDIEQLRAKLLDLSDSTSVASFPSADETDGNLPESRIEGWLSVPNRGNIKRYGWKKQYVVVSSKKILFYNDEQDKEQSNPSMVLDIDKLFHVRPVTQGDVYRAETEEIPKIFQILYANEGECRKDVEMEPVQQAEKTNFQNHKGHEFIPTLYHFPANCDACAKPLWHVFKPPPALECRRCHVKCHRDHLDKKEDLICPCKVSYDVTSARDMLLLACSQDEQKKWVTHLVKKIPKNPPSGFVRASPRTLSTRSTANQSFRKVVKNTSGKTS
Sequence of Rho-associated protein kinase 2 (O75116 whole entry, the tested form may be a part): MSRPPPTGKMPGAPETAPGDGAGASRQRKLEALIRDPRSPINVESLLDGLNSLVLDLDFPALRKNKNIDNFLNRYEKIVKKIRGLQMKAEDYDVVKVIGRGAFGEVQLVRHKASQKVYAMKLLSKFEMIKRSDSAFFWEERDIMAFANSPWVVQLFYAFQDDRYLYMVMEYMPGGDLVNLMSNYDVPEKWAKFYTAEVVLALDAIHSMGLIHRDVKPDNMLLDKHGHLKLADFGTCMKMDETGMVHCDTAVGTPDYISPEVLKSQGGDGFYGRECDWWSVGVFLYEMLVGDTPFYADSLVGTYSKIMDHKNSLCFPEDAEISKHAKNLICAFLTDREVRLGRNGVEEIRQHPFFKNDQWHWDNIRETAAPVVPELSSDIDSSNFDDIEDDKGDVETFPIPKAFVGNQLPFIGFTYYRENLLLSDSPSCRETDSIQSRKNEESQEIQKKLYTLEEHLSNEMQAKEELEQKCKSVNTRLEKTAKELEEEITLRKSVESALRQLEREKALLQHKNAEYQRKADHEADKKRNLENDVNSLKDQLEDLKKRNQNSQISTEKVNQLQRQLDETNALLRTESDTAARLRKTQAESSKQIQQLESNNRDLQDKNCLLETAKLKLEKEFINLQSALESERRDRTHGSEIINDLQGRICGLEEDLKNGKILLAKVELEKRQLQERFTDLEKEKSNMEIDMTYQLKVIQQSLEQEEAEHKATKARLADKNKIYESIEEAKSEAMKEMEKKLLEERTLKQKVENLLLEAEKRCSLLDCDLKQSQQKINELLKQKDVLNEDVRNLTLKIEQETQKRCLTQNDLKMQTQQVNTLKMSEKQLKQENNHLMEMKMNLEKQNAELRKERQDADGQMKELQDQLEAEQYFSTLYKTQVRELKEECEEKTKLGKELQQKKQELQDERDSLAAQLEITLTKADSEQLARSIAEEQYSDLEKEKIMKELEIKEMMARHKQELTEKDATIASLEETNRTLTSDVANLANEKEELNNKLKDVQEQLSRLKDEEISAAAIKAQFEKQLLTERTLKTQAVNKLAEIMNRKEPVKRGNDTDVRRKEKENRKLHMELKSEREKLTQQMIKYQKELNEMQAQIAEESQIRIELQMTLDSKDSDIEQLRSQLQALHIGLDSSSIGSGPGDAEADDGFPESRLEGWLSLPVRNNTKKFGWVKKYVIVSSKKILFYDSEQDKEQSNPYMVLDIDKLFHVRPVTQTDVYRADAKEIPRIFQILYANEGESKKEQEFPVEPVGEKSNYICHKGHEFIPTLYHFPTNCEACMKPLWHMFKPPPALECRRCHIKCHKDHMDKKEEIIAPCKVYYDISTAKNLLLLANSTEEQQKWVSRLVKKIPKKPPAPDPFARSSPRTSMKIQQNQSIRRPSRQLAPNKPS

Consider `COc1cccc(Cn2cnc3sc(-c4cccnc4)cc3c2=O)c1`, for which the results for the IC50 in assay [1] and in assay [2] were 3480 nM and > 10000 nM, respectively.

`COc1cccc(Cn2cnc3sc(-c4ccc(N)nc4)cc3c2=O)c1`: the IC50 in assay [1] and in assay [2] was > 10000 nM throughout.

On to `COc1cc(Cn2cnc3sc(-c4ccnc5[nH]ccc45)cc3c2=O)cc(OC)c1`, for which the IC50 in assay [1] was 4 nM; in assay [2] it was 74 nM.

Consider `COc1cccc(Cn2cnc3sc(-c4ccc(-c5ccncc5)cc4)cc3c2=O)c1`, for which the concentration for half-maximal inhibition (IC50) in assay [1] and in assay [2] was > 10000 nM throughout.

Take `COc1cccc(Cn2cnc3sc(-c4ccc5[nH]ncc5c4)cc3c2=O)c1`: the IC50 in assay [1] is 2 nM; in assay [2] it was 20 nM.

As for `COc1ccc(Cn2cnc3sc(-c4ccnc(N)c4)cc3c2=O)cc1OC`, the figures for the 50% inhibitory concentration (IC50) in assay [1] and in assay [2] were 219 nM and > 10000 nM, respectively.

Consider `COc1ccc(Cn2cnc3sc(-c4ccnc5[nH]ccc45)cc3c2=O)cc1`, for which the results for the concentration for half-maximal inhibition (IC50) in assay [1] and in assay [2] were 2 nM and 13 nM, respectively.

In the case of `COc1cccc(Cn2cnc3sc(-c4ccnc5[nH]ccc45)cc3c2=O)c1`, the half-inhibitory concentration (IC50) in assay [1] worked out at 1 nM; in assay [2], 4 nM.

Consider `COc1cccc(Cn2cnc3sc(-c4cccc5[nH]ccc45)cc3c2=O)c1`, for which the IC50 is 583 nM in assay [1] and > 10000 nM in assay [2].

Consider `Nc1cc(-c2cc3c(=O)n(Cc4cccc(C(F)(F)F)c4)cnc3s2)ccn1`, for which the results for the concentration for half-maximal inhibition (IC50) in assay [1] and in assay [2] were 25 nM and 490 nM, respectively.

In the case of `COc1cccc(Cn2ccc3cc(-c4ccc5[nH]ncc5c4)ccc3c2=O)c1`, the 50% inhibitory concentration (IC50) in assay [1] is 107 nM; in assay [2], 1880 nM.

For the compound `COc1cccc(Cn2cnc3cc(-c4ccc5[nH]ncc5c4)ccc3c2=O)c1`, the half-inhibitory concentration (IC50) in assay [1] is 88 nM; in assay [2], 3110 nM.

On to `COc1cccc(Cn2cnc3sc(-c4ccncc4)cc3c2=O)c1`, for which the IC50 in assay [1] is 6 nM; in assay [2], 45 nM.

As to `COc1cccc(Cn2cnc3sc(-c4ccnc(OC)c4)cc3c2=O)c1`, the values for the IC50 in assay [1] and in assay [2] were 6910 nM and > 10000 nM, respectively.

Turning to `COc1cccc(CN2CCc3cc(-c4ccc5[nH]ncc5c4)ccc3C2=O)c1`, the IC50 in assay [1] amounted to 632 nM; in assay [2] it was 2060 nM.

For the compound `COc1cccc(Cn2cnc3sc(-c4ccnc(C)c4)cc3c2=O)c1`, the concentration for half-maximal inhibition (IC50) in assay [1] was 42 nM; in assay [2], 2510 nM.

For `COc1ccc(Cn2cnc3sc(-c4ccnc(N)c4)cc3c2=O)cc1`, the IC50 in assay [1] was found to be 46 nM; in assay [2] it was 1440 nM.

For `O=c1c2cc(-c3ccnc4[nH]ccc34)sc2ncn1Cc1cccc(F)c1`, the IC50 is 1 nM in assay [1] and 13 nM in assay [2].

As to `COc1cccc(Cn2ncc3cc(-c4ccc5[nH]ncc5c4)ccc3c2=O)c1`, the IC50 in assay [1] was 398 nM; in assay [2], > 10000 nM.

`COc1cccc(Cn2cnc3sc(-c4ccnc(Cl)c4)cc3c2=O)c1`: the IC50 is 501 nM in assay [1] and > 10000 nM in assay [2].

Regarding `COc1ccc(Cn2cnc3sc(-c4ccnc5[nH]ccc45)cc3c2=O)cc1OC`, the figures for the IC50 in assay [1] and in assay [2] were 4 nM and 25 nM, respectively.

For `O=c1c2cc(-c3ccnc4[nH]ccc34)sc2ncn1Cc1cccc(C(F)(F)F)c1`, the IC50 was 7 nM in assay [1] and 110 nM in assay [2].

With `COc1cccc(Cn2cnc3sc(-c4ccnc(N)c4)cc3c2=O)c1`, the IC50 in assay [1] is 1 nM; in assay [2], 18 nM.

As for `Nc1cc(-c2cc3c(=O)n(Cc4cccc(F)c4)cnc3s2)ccn1`, the half-maximal inhibitory concentration (IC50) is 5 nM in assay [1] and 34 nM in assay [2].

Take `COc1cccc(Cn2cnc3sc(-c4ccnc(F)c4)cc3c2=O)c1`: the half-maximal inhibitory concentration (IC50) was determined as 83 nM in assay [1] and 1050 nM in assay [2].

Take `COc1cc(Cn2cnc3sc(-c4ccnc(N)c4)cc3c2=O)cc(OC)c1`: the IC50 is 58 nM in assay [1] and > 10000 nM in assay [2].
